How the values were obtained:
Beta-TC6 [1] = assay: Ability to inhibit the release of insulin from the mouse beta-TC6 cell line; format: functional, cell-based
Outline: (§1)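 βTC6 cells, 5 × 10⁴/well, grown 3 days in DMEM + 10% FCS, 11 mM glucose, 20 mM Hepes. Washed twice in NN buffer with 0.1% BSA, preincubated 60 min, then 3 h with 22 mM glucose, 0.1 mM IBMX and serial compound dilutions. Insulin in supernatant measured by in-house ELISA (guinea pig anti-insulin, rat insulin standard). Reference compound as positive control.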

[2] = Oral bioavailability in rat (Sprague-Dawley); format: ADME, organism-based; conditions: in vivo; for bioavailability: Sprague-Dawley
Outline: (§2)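 Cassette dosing, two compounds per cassette, in Sprague–Dawley rats of about 180 g, n = 2. iv doses 0.5 or 0.89 mg/kg; oral doses 1.89 or 2.0 mg/kg. Vehicle 0.1 M potassium phosphate pH 8.0, or PEG 300 based. Heart-puncture sampling, one rat per point. Plasma levels by LC/MS/MS; noncompartmental analysis.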

Rattus norvegicus [3] = species on record: Rattus norvegicus; assay: Vasodilation effects on Wistar rat mesenteric arteries precontracted with phenylephrine; format: functional
Beta-TC6 [4] = assay: Percentage insulin release in vitro in beta-TC6 cells; format: functional; conditions: Mus musculus; outline: as §1
[5] = Acid dissociation constant was determined; format: ADME
Outline: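 Potentiometric titration from pH 2 to 10.5 in 80% MeOH cosolvent. Three titrations on the same sample, with 0.15 M KCl added before the second. psKa values extrapolated to 0% cosolvent by Yasuda–Shedlovsky.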

Rattus norvegicus [6] = species on record: Rattus norvegicus; assay: Maximum change in MAP in rat; format: functional
Outline: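 Anaesthetized male Sprague–Dawley rats given 3 mg/kg iv bolus (0.3 mg/kg for one compound) in 0.15% NaOH/saline via jugular cannula. Maximal percent change in mean arterial pressure over 5 min after dosing; mean ± SEM, 2–4 animals.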

[7] = Changes in potassium fluxes assessed in the glucose responsive insulin-producing murine cell line beta-TC3; format: functional, cell-based, Mus musculus
Outline: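 βTC3 membrane potential read as DiBAC4(3) fluorescence at 0.01, 0.1, 1, 10 and 100 µM, four wells each. Signal normalized to each well's initial value and expressed as fractional fluorescence change over 45 min incubation. EC50 from four-parameter nonlinear fit; mean ± SEM of at least three independent experiments.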

[8] = target: T1, Sulfonylurea receptor 1, Kir6.2 (Homo sapiens, UniProt Q09428+Q14654); assay: Inhibition of [3H]glibenclamide binding to HEK293 cells co-expressing human Sulfonylurea receptor SUR1 and Inward rectifier K+ channel Kir6.2 at low affinity state with 2 mM MgATP; format: cell-based
T1 sequence (Q14654 whole entry): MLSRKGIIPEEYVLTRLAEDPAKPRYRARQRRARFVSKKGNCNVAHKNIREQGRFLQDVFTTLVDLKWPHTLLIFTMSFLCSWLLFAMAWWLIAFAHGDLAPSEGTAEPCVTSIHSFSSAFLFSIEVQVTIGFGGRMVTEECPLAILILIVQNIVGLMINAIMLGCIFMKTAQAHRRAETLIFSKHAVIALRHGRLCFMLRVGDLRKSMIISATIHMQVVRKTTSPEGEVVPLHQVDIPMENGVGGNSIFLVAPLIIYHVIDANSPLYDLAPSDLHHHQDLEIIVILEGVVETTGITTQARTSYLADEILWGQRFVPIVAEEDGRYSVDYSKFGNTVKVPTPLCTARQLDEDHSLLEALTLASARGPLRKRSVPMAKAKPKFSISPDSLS
T1 sequence (Q09428 whole entry): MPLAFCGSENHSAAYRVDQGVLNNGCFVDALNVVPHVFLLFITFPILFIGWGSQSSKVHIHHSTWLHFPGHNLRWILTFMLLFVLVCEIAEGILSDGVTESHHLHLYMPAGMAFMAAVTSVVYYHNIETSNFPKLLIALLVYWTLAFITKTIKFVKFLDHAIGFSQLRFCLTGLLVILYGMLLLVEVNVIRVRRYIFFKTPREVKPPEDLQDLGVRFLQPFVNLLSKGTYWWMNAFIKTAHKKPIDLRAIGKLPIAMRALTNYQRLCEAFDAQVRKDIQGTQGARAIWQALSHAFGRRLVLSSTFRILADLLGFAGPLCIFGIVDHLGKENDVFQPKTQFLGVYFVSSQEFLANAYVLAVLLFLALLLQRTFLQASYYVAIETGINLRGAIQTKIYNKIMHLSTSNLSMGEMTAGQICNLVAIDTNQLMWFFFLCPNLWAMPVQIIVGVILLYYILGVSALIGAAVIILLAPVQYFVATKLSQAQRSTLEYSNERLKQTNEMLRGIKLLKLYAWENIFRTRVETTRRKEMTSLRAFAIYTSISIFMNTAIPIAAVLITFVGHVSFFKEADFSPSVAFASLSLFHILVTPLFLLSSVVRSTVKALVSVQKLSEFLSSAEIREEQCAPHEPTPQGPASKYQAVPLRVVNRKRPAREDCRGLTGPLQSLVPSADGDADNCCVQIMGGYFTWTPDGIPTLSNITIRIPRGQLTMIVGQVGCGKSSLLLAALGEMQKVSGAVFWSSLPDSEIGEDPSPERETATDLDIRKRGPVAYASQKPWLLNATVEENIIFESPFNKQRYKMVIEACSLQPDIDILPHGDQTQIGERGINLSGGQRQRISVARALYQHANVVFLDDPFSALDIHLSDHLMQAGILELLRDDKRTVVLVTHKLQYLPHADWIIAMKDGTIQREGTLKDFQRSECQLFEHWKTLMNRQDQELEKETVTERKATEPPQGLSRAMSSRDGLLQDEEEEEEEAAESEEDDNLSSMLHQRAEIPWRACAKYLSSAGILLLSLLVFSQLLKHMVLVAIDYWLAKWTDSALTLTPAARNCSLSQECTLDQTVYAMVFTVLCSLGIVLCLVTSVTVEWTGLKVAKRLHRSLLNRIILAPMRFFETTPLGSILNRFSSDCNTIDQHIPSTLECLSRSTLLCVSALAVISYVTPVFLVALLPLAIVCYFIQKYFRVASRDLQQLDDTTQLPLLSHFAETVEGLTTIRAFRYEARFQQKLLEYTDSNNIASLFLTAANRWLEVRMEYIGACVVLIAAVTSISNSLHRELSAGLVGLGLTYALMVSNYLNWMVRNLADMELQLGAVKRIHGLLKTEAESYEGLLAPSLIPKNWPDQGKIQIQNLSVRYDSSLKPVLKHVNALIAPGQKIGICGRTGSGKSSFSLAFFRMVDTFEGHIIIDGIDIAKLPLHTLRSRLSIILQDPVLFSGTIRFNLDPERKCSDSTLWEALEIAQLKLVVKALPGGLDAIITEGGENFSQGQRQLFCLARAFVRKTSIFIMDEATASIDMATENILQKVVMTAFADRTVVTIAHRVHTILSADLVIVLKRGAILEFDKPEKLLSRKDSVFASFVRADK

Rattus norvegicus [9] = species on record: Rattus norvegicus; assay: Ability to relax phenylephrine-contracted rat aorta rings; format: functional
Rattus norvegicus [10] = species on record: Rattus norvegicus; assay: Reduction in plasma insulin in 30 min post-injection in rat; format: functional; set-up: concentration or dose not given beside the values
Outline: (§3)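 Postprandial male Sprague–Dawley rats, 280–320 g, under Hypnorm/Dormicum at 37 °C. 3 mg/kg iv bolus over 20 s via jugular cannula (0.3 mg/kg for one compound), dissolved in 0.15% NaOH and saline. Blood taken every 5–10 min from 15 min pre- to 30 min postinjection. Plasma insulin by ELISA, as % reduction from pre-dose level. 2–4 animals.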

Rattus norvegicus [11] = species on record: Rattus norvegicus; assay: Maximum reduction in plasma insulin in rat; format: functional; outline: as §3
[12] = Half life after oral administration to Sprague-Dawley rats; format: ADME, organism-based; conditions: rat, in vivo; outline: as §2
Rattus norvegicus [13] = species on record: Rattus norvegicus; assay: Inhibition of glucose-stimulated insulin release from Wistar rat islets; format: functional
Outline: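 Isolated rat islets held overnight in RPMI, 10% FCS, 11 mM glucose, then 10 islets/well overnight in DMEM, 10% FCS, 3 mM glucose. Run like the βTC6 assay (60 min NN buffer preincubation, 3 h with 22 mM glucose and serial dilutions) without IBMX. Insulin by in-house ELISA.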

[14] = target: T1, Sulfonylurea receptor 1, Kir6.2; assay: Inhibition of [3H]glibenclamide binding to HEK293 cells co-expressing human Sulfonylurea receptor SUR1 and Inward rectifier K+ channel Kir6.2 at high affinity state with 2 mM MgATP; format: cell-based
[15] = target: T1, Sulfonylurea receptor 1, Kir6.2; assay: (§4) Inhibition of [3H]glibenclamide binding to HEK293 cells co-expressing human Sulfonylurea receptor SUR1 and Inward rectifier K+ channel Kir6.2 without ATP; format: cell-based
Outline: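 Membranes from HEK293 cells stably expressing human SUR1/Kir6.2 (100 µg/mL protein) incubated 1 h at 37 °C with 1 nM [3H]glibenclamide in 30 mM HEPES pH 7.4, here without MgCl2 and ATP. Nonspecific binding with 10 µM glipizide. Rapid filtration, scintillation counting; IC50 by one- or two-site sigmoid nonlinear regression.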

Rattus norvegicus [16] = species on record: Rattus norvegicus; assay: Effective concentration required for relaxation of the rat aorta rings; format: functional
Beta-TC6 [17] = assay: Maximum inhibition of glucose stimulated insulin release from mouse beta-TC6 cells at 10 uM in vitro.; format: functional
[18] = target: T1, Sulfonylurea receptor 1, Kir6.2; assay: as §4; format: cell-based; remark: listed apart in the source
Rattus norvegicus [19] = species on record: Rattus norvegicus; assay: Effective concentration required for relaxation of rat aorta rings; format: functional
[20] = Partition coefficient (logP); format: physicochemical; conditions: octanol/water
[21] = LogD for water and octanol distribution coefficient at pH 7.4; format: physicochemical
Outline: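 Three titrations on one sample, with 1.00 mL then 10.00 mL octanol added before the second and third. Aqueous pKa used in refinement; combined multiset gives LogD at pH 7.4.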

SMILES | IC50 (Beta-TC6 [1]) | EC50 (Rattus norvegicus [3]) | EC50 [7] | IC50 [8] | EC50 (Rattus norvegicus [9]) | IC50 (Rattus norvegicus [13]) | IC50 [14] | Emax (Beta-TC6 [4]) | Change (Rattus norvegicus [6]) | Reduction (Rattus norvegicus [10]) | Reduction (Rattus norvegicus [11]) | Emax at 10 µM (Beta-TC6 [17]) | further results
CCNC1=NS(=O)(=O)c2sc(Cl)cc2N1 | 1.9 µM | – | 9 µM | – | 136 µM | – | – | – | – | – | – | 74% | EC50 (Rattus norvegicus [16]): 136 µM
CCCC(C)NC1=NS(=O)(=O)c2sc(Cl)cc2N1 (racemic) | 0.22 µM | – | 41 µM | – | 83 µM | – | – | – | – | – | – | 56% | –
O=S1(=O)NC(NC2CCCC2)=Nc2cc(Cl)sc21 | 1.15 µM | 10.8 µM | 0.4 µM | – | > 300 µM | 0.44 µM | – | 67% | 29% | 22% | 99% | – | –
CCC(C)(C)NC1=NS(=O)(=O)c2sc(Cl)cc2N1 | 0.03 µM | 29.4 µM | 0.2 µM | 375 µM | 11.8 µM | 0.02 µM | 0.18 µM | 82% | -34% | 77% | 87% | – | bioavailability [2]: 47%; IC50 [18]: 899 µM; half-life [12]: 1.65 h
CC1=Nc2ccc(Cl)cc2S(=O)(=O)N1 [DIAZOXIDE] | – | 20.8 µM | 77.4 µM | – | – | 20.3 µM | – | 23% | -26% | 53% | 53% | – | F [2]: 154%; EC50 (Rattus norvegicus [19]): 12.8 µM
CCCCCC(C)NC1=NS(=O)(=O)c2sc(Cl)cc2N1 (racemic) | 24.9 µM | – | 0.4 µM | – | 2 µM | – | – | – | – | – | – | 36% | –
NC1=NS(=O)(=O)c2sc(Cl)cc2N1 | 21.1 µM | – | – | – | 262 µM | – | – | – | – | – | – | 27% | EC50 (Rattus norvegicus [19]): 262 µM
O=S1(=O)NC(NC2CCC2)=Nc2cc(Cl)sc21 | 0.49 µM | 38.6 µM | 1.4 µM | 146 µM | 27 µM | 0.05 µM | 0.12 µM | 78% | 5% | 100% | 100% | – | bioavailability [2]: 49%; IC50 [18]: 943 µM; half-life [12]: 1.88 h
CCC(C)NC1=NS(=O)(=O)c2sc(Cl)cc2N1 (stereo not drawn) | 0.16 µM | – | 1.3 µM | – | 65 µM | – | – | – | – | – | – | 74% | –
CC1(NC2=NS(=O)(=O)c3sc(Cl)cc3N2)CC1 [TIFENAZOXIDE] | 0.15 µM | 14.3 µM | 0.6 µM | – | 119 µM | – | – | 69% | -4% | 77% | 85% | – | –

Continued, in another order:

IC50 (Beta-TC6 [1]) | EC50 (Rattus norvegicus [3]) | EC50 [7] | IC50 [8] | EC50 (Rattus norvegicus [9]) | IC50 (Rattus norvegicus [13]) | IC50 [14] | SMILES | Emax (Beta-TC6 [4]) | Change (Rattus norvegicus [6]) | Reduction (Rattus norvegicus [10]) | Reduction (Rattus norvegicus [11]) | Emax at 10 µM (Beta-TC6 [17]) | further results
0.41 µM | 19.2 µM | 0.8 µM | 309 µM | 51 µM | 0.07 µM | 0.46 µM | CC[C@H](C)NC1=NS(=O)(=O)c2sc(Cl)cc2N1 | 79% | -7% | 94% | 96% | – | bioavailability [2]: 49%; pKa [5]: 8.42; half-life [12]: 0.967 h; IC50 [15]: 420 µM
1.01 µM | – | 0.3 µM | – | 75.3 µM | – | – | CC(C)[C@@H](C)NC1=NS(=O)(=O)c2sc(Cl)cc2N1 | – | – | – | – | 62% | –
0.02 µM | 7.2 µM | 0.014 µM | 10.8 µM | 6.5 µM | 0.01 µM | 0.003 µM | CC1(NC2=NS(=O)(=O)c3sc(Cl)cc3N2)CCC1 | 91% | -48% | 76% | 82% | – | IC50 [18]: 859 µM
0.75 µM | – | 17 µM | – | 2 µM | – | – | CC(NC1=NS(=O)(=O)c2sc(Cl)cc2N1)C(C)(C)C (racemic) | – | – | – | – | 56% | –
2.4 µM | 23.3 µM | 2 µM | 584 µM | 64.7 µM | 0.7 µM | 2.27 µM | CCCNC1=NS(=O)(=O)c2sc(Cl)cc2N1 | 65% | 13% | 16% | 100% | 65% | bioavailability [2]: 69%; pKa [5]: 8.23; logP [20]: 2.49; IC50 [18]: 924 µM; half-life [12]: 1.2 h; logD [21]: 2.42
